Data published in ChEMBL document CHEMBL1255429, “Efflux pumps are involved in the defense of Gram-negative bacteria against the natural products isobavachalcone and diospyrone” (2010).
≈ marks a conversion by molar mass, not a printed value.

Columns and labels:
Type in all cases: functional
[1] = system: Klebsiella aerogenes; experiment: Antimicrobial activity against Enterobacter aerogenes EA289 after 18 hrs by rapid INT colorimetric assay in presence of efflux pump inhibitor phenylalanine arginine; conditions: EA289, 18 h
[2] = system: Klebsiella aerogenes; experiment: Antimicrobial activity against Enterobacter aerogenes EA294 after 18 hrs by rapid INT colorimetric assay; conditions: EA294, 18 h
Outline: (§1)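 Strains precultured overnight on Mueller-Hinton agar. Samples dissolved in DMSO-MHB, serially diluted twofold in MHB, inoculum 1.5 × 10^6 CFU/ml in MHB added; 37°C, 18 h; final DMSO <2.5%. 0.2 mg/ml INT then added, 30 min at 37°C. MIC = lowest concentration preventing yellow-to-pink reduction, i.e. complete growth inhibition.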

[3] = system: Escherichia coli; experiment: Antimicrobial activity against Escherichia coli AG100A after 18 hrs by rapid INT colorimetric assay; outline: as §1
[4] = system: Klebsiella pneumoniae; experiment: Antimicrobial activity against Klebsiella pneumoniae ATCC 11296 after 18 hrs by rapid INT colorimetric assay in presence of efflux pump inhibitor phenylalanine arginine; conditions: ATCC 11296, 18 h
[5] = system: Escherichia coli; experiment: Antimicrobial activity against Escherichia coli ATCC 8739 after 18 hrs by rapid INT colorimetric assay; conditions: ATCC 8739, 18 h; outline: as §1
[6] = system: Escherichia coli; experiment: Antimicrobial activity against tetracycline-resistant Escherichia coli AG102 after 18 hrs by rapid INT colorimetric assay; conditions: AG102, 18 h; outline: as §1
[7] = system: Klebsiella aerogenes; experiment: Antimicrobial activity against Enterobacter aerogenes EA5 after 18 hrs by rapid INT colorimetric assay; conditions: EA5, 18 h
Outline: (§2)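 Strains precultured overnight on Mueller-Hinton agar. Sample dissolved in DMSO-MHB, twofold serial dilutions in MHB, inoculum 1.5 × 10^6 CFU/ml; final DMSO below 2.5%. Incubated 37°C 18 h, then 0.2 mg/ml INT added, 30 min at 37°C. MIC = lowest concentration preventing yellow-to-pink change (complete growth inhibition). DMSO-only wells as negative control.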

[8] = system: Pseudomonas aeruginosa; experiment: Antimicrobial activity against Pseudomonas aeruginosa PA124 after 18 hrs by rapid INT colorimetric assay in presence of efflux pump inhibitor phenylalanine arginine; conditions: PA124, 18 h
[9] = system: Escherichia coli; experiment: Antimicrobial activity against tetracycline-resistant Escherichia coli AG100A after 18 hrs by rapid INT colorimetric assay; outline: as §1
[10] = system: Klebsiella pneumoniae; experiment: Antimicrobial activity against Klebsiella pneumoniae KP63 after 18 hrs by rapid INT colorimetric assay; conditions: KP63, 18 h; outline: as §2
[11] = system: Klebsiella aerogenes; experiment: Antimicrobial activity against Enterobacter aerogenes EA-CM64 after 18 hrs by rapid INT colorimetric assay; conditions: EA-CM64, 18 h; outline: as §1
[12] = system: Klebsiella aerogenes; experiment: Antimicrobial activity against Enterobacter aerogenes EA294 after 18 hrs by rapid INT colorimetric assay in presence of efflux pump inhibitor phenylalanine arginine; conditions: EA294, 18 h
[13] = system: Enterobacter cloacae; experiment: Antimicrobial activity against Enterobacter cloacae Ec07769 after 18 hrs by rapid INT colorimetric assay; conditions: Ec07769, 18 h; outline: as §2
[14] = system: Enterobacter cloacae; experiment: Antimicrobial activity against Enterobacter cloacae Ec1194 after 18 hrs by rapid INT colorimetric assay in presence of efflux pump inhibitor phenylalanine arginine; conditions: Ec1194, 18 h
Outline: (§3)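 Broth microdilution MIC in Mueller-Hinton broth with PAßN at a final 20 μg/ml throughout. Twofold dilutions of sample from DMSO-MHB stock; inoculum 1.5 × 10^6 CFU/ml; 18 h at 37°C, final DMSO <2.5%. Growth read by INT (0.2 mg/ml, 30 min, 37°C). MIC taken as lowest concentration with no pink colour.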

[15] = system: Escherichia coli; experiment: Antimicrobial activity against Escherichia coli ATCC 10536 after 18 hrs by rapid INT colorimetric assay; conditions: ATCC 10536, 18 h; outline: as §2
[16] = system: Klebsiella aerogenes; experiment: Antimicrobial activity against Enterobacter aerogenes EA3 after 18 hrs by rapid INT colorimetric assay; conditions: EA3, 18 h; outline: as §2
[17] = system: Pseudomonas aeruginosa; experiment: Antimicrobial activity against Pseudomonas aeruginosa PA124 after 18 hrs by rapid INT colorimetric assay; conditions: PA124, 18 h; outline: as §1
[18] = system: Klebsiella aerogenes; experiment: Antimicrobial activity against Enterobacter aerogenes EA3 after 18 hrs by rapid INT colorimetric assay in presence of efflux pump inhibitor phenylalanine arginine; conditions: EA3, 18 h
[19] = system: Escherichia coli; experiment: Antimicrobial activity against tetracycline-resistant Escherichia coli AG102 after 18 hrs by rapid INT colorimetric assay in presence of efflux pump inhibitor phenylalanine arginine; conditions: AG102, 18 h; outline: as §3
[20] = system: Klebsiella pneumoniae; experiment: Antimicrobial activity against Klebsiella pneumoniae KP63 after 18 hrs by rapid INT colorimetric assay in presence of efflux pump inhibitor phenylalanine arginine; conditions: KP63, 18 h
[21] = system: Klebsiella aerogenes; experiment: Antimicrobial activity against Enterobacter aerogenes EA-CM64 after 18 hrs by rapid INT colorimetric assay in presence of efflux pump inhibitor phenylalanine arginine; conditions: EA-CM64, 18 h
[22] = system: Escherichia coli; experiment: Antimicrobial activity against Escherichia coli AG100A after 18 hrs by rapid INT colorimetric assay in presence of efflux pump inhibitor phenylalanine arginine
[23] = system: Enterobacter cloacae; experiment: Antimicrobial activity against Enterobacter cloacae Ec07769 after 18 hrs by rapid INT colorimetric assay in presence of efflux pump inhibitor phenylalanine arginine; conditions: Ec07769, 18 h
[24] = system: Escherichia coli; experiment: Antimicrobial activity against Escherichia coli ATCC 8739 after 18 hrs by rapid INT colorimetric assay in presence of efflux pump inhibitor phenylalanine arginine; conditions: ATCC 8739, 18 h; outline: as §3
[25] = system: Klebsiella aerogenes; experiment: Antimicrobial activity against Enterobacter aerogenes EA27 after 18 hrs by rapid INT colorimetric assay; conditions: EA27, 18 h; outline: as §2
[26] = system: Klebsiella pneumoniae; experiment: Antimicrobial activity against Klebsiella pneumoniae ATCC 11296 after 18 hrs by rapid INT colorimetric assay; conditions: ATCC 11296, 18 h; outline: as §1
[27] = system: Klebsiella aerogenes; experiment: Antimicrobial activity against Enterobacter aerogenes EA5 after 18 hrs by rapid INT colorimetric assay in presence of efflux pump inhibitor phenylalanine arginine; conditions: EA5, 18 h
[28] = system: Escherichia coli; experiment: Antimicrobial activity against Escherichia coli AG100 after 18 hrs by rapid INT colorimetric assay; conditions: AG100, 18 h; outline: as §1
[29] = system: Escherichia coli; experiment: Antimicrobial activity against Escherichia coli AG100 after 18 hrs by rapid INT colorimetric assay in presence of efflux pump inhibitor phenylalanine arginine; conditions: AG100, 18 h
[30] = system: Klebsiella aerogenes; experiment: Antimicrobial activity against Enterobacter aerogenes ATCC 13048 after 18 hrs by rapid INT colorimetric assay in presence of efflux pump inhibitor phenylalanine arginine; conditions: ATCC 13048, 18 h
[31] = system: Pseudomonas aeruginosa; experiment: Antimicrobial activity against Pseudomonas aeruginosa PAO1 after 18 hrs by rapid INT colorimetric assay; conditions: PAO1, 18 h; outline: as §1
[32] = system: Enterobacter cloacae; experiment: Antimicrobial activity against Enterobacter cloacae Ec1194 after 18 hrs by rapid INT colorimetric assay; conditions: Ec1194, 18 h; outline: as §2
[33] = system: Escherichia coli; experiment: Antimicrobial activity against Escherichia coli ATCC 10536 after 18 hrs by rapid INT colorimetric assay in presence of efflux pump inhibitor phenylalanine arginine beta-naphthylamide; conditions: ATCC 10536, 18 h; outline: as §3
[34] = system: Klebsiella aerogenes; experiment: Antimicrobial activity against Enterobacter aerogenes EA298 after 18 hrs by rapid INT colorimetric assay in presence of efflux pump inhibitor phenylalanine arginine; conditions: EA298, 18 h
[35] = system: Klebsiella aerogenes; experiment: Antimicrobial activity against Enterobacter aerogenes EA289 after 18 hrs by rapid INT colorimetric assay; conditions: EA289, 18 h; outline: as §2
[36] = system: Klebsiella aerogenes; experiment: Antimicrobial activity against Enterobacter aerogenes EA298 after 18 hrs by rapid INT colorimetric assay; conditions: EA298, 18 h; outline: as §1
[37] = system: Klebsiella pneumoniae; experiment: Antimicrobial activity against Klebsiella pneumoniae KP55 after 18 hrs by rapid INT colorimetric assay in presence of efflux pump inhibitor phenylalanine arginine; conditions: KP55, 18 h
[38] = system: Klebsiella aerogenes; experiment: Antimicrobial activity against Enterobacter aerogenes ATCC 13048 after 18 hrs by rapid INT colorimetric assay; conditions: ATCC 13048, 18 h; outline: as §2
[39] = system: Klebsiella pneumoniae; experiment: Antimicrobial activity against Klebsiella pneumoniae KP55 after 18 hrs by rapid INT colorimetric assay; conditions: KP55, 18 h; outline: as §2
[40] = system: Escherichia coli; experiment: Antimicrobial activity against tetracycline-resistant Escherichia coli AG100A after 18 hrs by rapid INT colorimetric assay in presence of efflux pump inhibitor phenylalanine arginine; outline: as §3
[41] = system: Klebsiella aerogenes; experiment: Antimicrobial activity against Enterobacter aerogenes EA27 after 18 hrs by rapid INT colorimetric assay in presence of efflux pump inhibitor phenylalanine arginine; conditions: EA27, 18 h
[42] = system: Pseudomonas aeruginosa; experiment: Antimicrobial activity against Pseudomonas aeruginosa PAO1 after 18 hrs by rapid INT colorimetric assay in presence of efflux pump inhibitor phenylalanine arginine; conditions: PAO1, 18 h

Structure (SMILES): CCn1cc(C(=O)O)c(=O)c2cc(F)c(N3CCNCC3)cc21 [NORFLOXACIN]
- MIC [1]: 128 µg/mL
- MIC [2]: 64 µg/mL (≈ 200 µM)
- MIC [3]: 0.03 µg/mL (≈ 0.0939 µM)
- MIC [4]: 0.5 µg/mL
- MIC [5]: 0.12 µg/mL (≈ 0.376 µM)
- MIC [6]: 1 µg/mL (≈ 3.13 µM)
- MIC [7]: 256 µg/mL (≈ 802 µM)
- MIC [8]: 32 µg/mL
- MIC [9]: 1 µg/mL (≈ 3.13 µM)
- MIC [10]: 16 µg/mL (≈ 50.1 µM)
- MIC [11]: 4 µg/mL (≈ 12.5 µM)
- MIC [12]: 32 µg/mL
- MIC [13]: > 256 µg/mL
- MIC [14]: 32 µg/mL
- MIC [15]: 0.06 µg/mL (≈ 0.188 µM)
- MIC [16]: 128 µg/mL (≈ 401 µM)
- MIC [17]: 64 µg/mL (≈ 200 µM)
- MIC [18]: 64 µg/mL
- MIC [19]: 0.25 µg/mL
- MIC [20]: 4 µg/mL
- MIC [21]: 2 µg/mL
- MIC [22]: 0.007 µg/mL
- MIC [23]: > 256 µg/mL
- MIC [24]: 0.12 µg/mL
- MIC [25]: 256 µg/mL (≈ 802 µM)
- MIC [26]: 1 µg/mL (≈ 3.13 µM)
- MIC [27]: 128 µg/mL
- MIC [28]: 0.12 µg/mL (≈ 0.376 µM)
- MIC [29]: 0.12 µg/mL
- MIC [30]: 0.25 µg/mL
- MIC [31]: 2 µg/mL (≈ 6.26 µM)
- MIC [32]: 32 µg/mL (≈ 100 µM)
- MIC [33]: 0.03 µg/mL
- MIC [34]: 8 µg/mL
- MIC [35]: 128 µg/mL (≈ 401 µM)
- MIC [36]: 8 µg/mL (≈ 25.1 µM)
- MIC [37]: 8 µg/mL
- MIC [38]: 0.25 µg/mL (≈ 0.783 µM)
- MIC [39]: 16 µg/mL (≈ 50.1 µM)
- MIC [40]: 0.25 µg/mL
- MIC [41]: 128 µg/mL
- MIC [42]: 1 µg/mL

Structure (SMILES): CC1=C(c2c(C)cc(O)c3c2C(=O)C(c2c(O)c4c(C)cccc4oc2=O)=C(c2c(O)c4c(C)cccc4oc2=O)C3=O)C(=O)c2c(O)cccc2C1=O [DIOSPYRONE]
- MIC [1]: 8 µg/mL
- MIC [2]: 128 µg/mL (≈ 177 µM)
- MIC [3]: 4 µg/mL (≈ 5.54 µM)
- MIC [4]: 2 µg/mL
- MIC [5]: 128 µg/mL (≈ 177 µM)
- MIC [6]: 64 µg/mL (≈ 88.6 µM)
- MIC [7]: 128 µg/mL (≈ 177 µM)
- MIC [8]: 1 µg/mL
- MIC [9]: 16 µg/mL (≈ 22.1 µM)
- MIC [10]: 32 µg/mL (≈ 44.3 µM)
- MIC [11]: 128 µg/mL (≈ 177 µM)
- MIC [12]: 8 µg/mL
- MIC [13]: 128 µg/mL (≈ 177 µM)
- MIC [14]: 2 µg/mL
- MIC [15]: 32 µg/mL (≈ 44.3 µM)
- MIC [16]: 128 µg/mL (≈ 177 µM)
- MIC [17]: 64 µg/mL (≈ 88.6 µM)
- MIC [18]: 64 µg/mL
- MIC [19]: 2 µg/mL
- MIC [20]: 4 µg/mL
- MIC [21]: 16 µg/mL
- MIC [22]: 0.12 µg/mL
- MIC [23]: 8 µg/mL
- MIC [24]: 4 µg/mL
- MIC [25]: 128 µg/mL (≈ 177 µM)
- MIC [26]: 32 µg/mL (≈ 44.3 µM)
- MIC [27]: 64 µg/mL
- MIC [28]: 64 µg/mL (≈ 88.6 µM)
- MIC [29]: 1 µg/mL
- MIC [30]: 32 µg/mL
- MIC [31]: 64 µg/mL (≈ 88.6 µM)
- MIC [32]: 32 µg/mL (≈ 44.3 µM)
- MIC [33]: 2 µg/mL
- MIC [34]: 16 µg/mL
- MIC [35]: 128 µg/mL (≈ 177 µM)
- MIC [36]: 32 µg/mL (≈ 44.3 µM)
- MIC [37]: 8 µg/mL
- MIC [38]: 128 µg/mL (≈ 177 µM)
- MIC [39]: 64 µg/mL (≈ 88.6 µM)
- MIC [40]: 0.24 µg/mL
- MIC [41]: 16 µg/mL
- MIC [42]: 4 µg/mL
